Experiment [1] has as its target T1, preformed Aβ1–42 fibrils (Homo sapiens, UniProt P05067). The experiment is described as follows: Atomic force microscopy imaging of preformed Aβ1–42 fibrils. To be noted: 25 μM fibrils with 25 μM amentoflavone, 1 h.
In another experiment the target is Aβ1–42 fibrils (Homo sapiens, UniProt P05067). The experiment is described as follows: SDS-PAGE electrophoresis and immunoblotting with anti-Aβ antibody 6E10. To be noted: 25 μM fibrils with 25 μM amentoflavone, glutaraldehyde cross-linked. Background: Immunoblotting shows a protein as a band on a membrane.
Aβ1–42 fibrils, sequence (P05067 672-713): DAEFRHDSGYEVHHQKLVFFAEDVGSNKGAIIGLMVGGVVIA
Experiment [2] concerns the target T1, preformed Aβ1–42 fibrils. The experiment is described as follows: Aβ1–42 disaggregation assay. The class given is biochemical. The gist of the method: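 Fibrils preformed by incubating 20 μM recombinant human Aβ1–42 with 5 μM ThT in PBS buffer (pH 7.40), 37°C, 24 h. Test compound then added at final 10, 2, 0.4, 0.08 μM, or DMSO control, and incubated a further 7 h at 37°C. ThT fluorescence read every 2.5 min (ex 460/em 508 nm). EC50 from curves of percent change in ThT intensity versus concentration. Four independent experiments, duplicate samples; mean ± SEM.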

For experiment [3], the target named is Recombinant human Aβ1–42 peptide (Homo sapiens, UniProt P05067). The experiment is described as follows: Aβ1–42 aggregation assay. The class given is biochemical. The gist of the method: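 Recombinant human Aβ1–42 (HFIP-treated) dissolved in DMSO, diluted into PBS (50 mM NaH2PO4, 100 mM NaCl, pH 7.40); final 20 μM Aβ1–42 with 5 μM ThT ± test compound at 10, 2, 0.4, 0.08 μM (from 10 mM DMSO stocks). Incubated 37°C for 24 h; ThT fluorescence read every 10 min, ex 460/em 508 nm. IC50 from concentration-response curves; mean ± SEM, 4 independent experiments.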
Recombinant human Aβ1–42 peptide, sequence (P05067 672-713): as above

T1 sequence (P05067 672-713): as above

Usually EC50 stands for the concentration needed to bring the measured effect to its halfway point. Low values mean a more potent agent, high ones a less potent agent. What is called IC50 is the concentration needed to halve the response being measured. With `O=c1cc(-c2ccc(O)c(-c3c(O)cc(O)c4c(=O)cc(-c5ccc(O)cc5)oc34)c2)oc2cc(O)cc(O)c12` [Amentoflavone, amentoflavone], on preformed Aβ1–42 fibrils [1], the “Structural change of preformed Aβ1–42 fibrils (AFM)” value is reported as “conformational changes of the fibrils into amorphous Aβ1–42 aggregates”. Further, on Aβ1–42 fibrils, the “Conversion of Aβ1–42 fibrils to oligomers and monomers (immunoblot)” value is “did not increase the conversion of Aβ1–42 fibrils to oligomers and monomers”. The EC50 at preformed Aβ1–42 fibrils [2] is 590 ± 190 nM. For the same molecule, at preformed Aβ1–42 fibrils [2] (concentration-dependent decline, preformed Aβ1–42 fibrils), the “Time to decline of ThT fluorescent intensity after addition” value was not above 30 min. Besides, the “Time to lowering of ThT fluorescent intensity after the treatment” value on preformed Aβ1–42 fibrils [2] (concentration-dependent, preformed Aβ1–42 fibrils) is listed as not above 1 h. For the same molecule, the IC50 in experiment [3] came out at 260 ± 30 nM.
Consider `COc1ccc(-c2cc(=O)c3c(O)cc(O)cc3o2)cc1-c1c(O)cc(O)c2c(=O)cc(-c3ccc(O)cc3)oc12` [Bilobetin, bilobetin], for which the EC50 on preformed Aβ1–42 fibrils [2] stood at 2450 ± 1280 nM. Besides, the IC50 in experiment [3] is 1530 ± 200 nM.
In the same order, the values of `COc1cc(O)c2c(=O)cc(-c3ccc(OC)c(-c4c(O)cc(O)c5c(=O)cc(-c6ccc(O)cc6)oc45)c3)oc2c1` [Ginkgetin, ginkgetin] are 6810 ± 4080 nM and 4920 ± 1310 nM.
In the same order, the values of `COc1ccc(-c2cc(=O)c3c(O)cc(O)c(-c4cc(-c5cc(=O)c6c(O)cc(O)cc6o5)ccc4OC)c3o2)cc1` [Isoginkgetin, isoginkgetin] are more than 10000 nM and 1800 ± 380 nM.
In turn, `COc1cc(O)c2c(=O)cc(-c3ccc(O)c(-c4c(O)cc(O)c5c(=O)cc(-c6ccc(O)cc6)oc45)c3)oc2c1` [Sequoiaflavone] registered an EC50 on preformed Aβ1–42 fibrils [2] of 2040 ± 790 nM. For the same molecule, the IC50 in experiment [3] is 290 ± 10 nM.
In the same order, the values of `COc1cc(O)c2c(=O)cc(-c3ccc(O)cc3)oc2c1-c1cc(-c2cc(=O)c3c(O)cc(O)cc3o2)ccc1O` [Sotetsuflavone, sotetsuflavone] are more than 10000 nM and 8700 ± 1210 nM.
